Experimental data as given in ChEMBL document CHEMBL1157378, “Role for cell density in antifungal drug resistance in Candida albicans biofilms” (2007).
Converted amounts (≈) assume the structure as drawn. The source made the active and inactive calls. The calls are words filed in the database; no cut-off is given here.

Tests used:
Candida albicans [1] = assay: Antimicrobial activity against Candida albicans SC5314 dissociated biofilms grown on polyvinylchloride catheter surface at cell density of 10^3 cells/ml at 0.25 to 8 ug/ml by XTT assay; type: functional, organism-based
In short: (§1)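 1-cm discs of denture acrylic, PVC catheter or silicone elastomer-coated latex catheter, ethylene-oxide sterilised. Seeded with 1 ml of 1 x 10^6 cells/ml, adhesion 90 min at 37°C, washed, grown 48 h at 37°C in RPMI. Biofilm scraped off, set to 1 x 10^3 or 1 x 10^8 cells/ml, exposed to fluconazole, read by XTT at 490 nm.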

Candida albicans [2] = assay: Antimicrobial activity against Chk1 deficient Candida albicans CHK21 dissociated biofilms at cell density of 10^3 cells/ml after 48 hrs by XTT assay; type: functional; details: CHK21, 48 h
In short: (§2)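 Polystyrene-well biofilms (48 h, 37°C) washed, then broken up in 100 µl RPMI by scraping and aspiration. Cells used undiluted (about 2 x 10^8 cells/ml equivalent) or adjusted by A600 against a hemacytometer-calibrated yeast standard curve. Drug exposure at 37°C for 48 h (caspofungin 24 h), then XTT/menadione read at 490 nm.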

Candida albicans [3] = assay: Antimicrobial activity against Candida albicans GDH2346 dissociated biofilms at cell density of 10^3 cells/ml after 48 hrs by XTT assay; type: functional; details: GDH2346, 48 h; in short: as §2
Candida albicans [4] = assay: Antimicrobial activity against fluconazole-resistant Candida albicans FH5 at planktonic cell density of 10^8 cells/ml after 48 hrs by XTT assay; type: functional; details: FH5, 48 h
In short: (§3)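 YNB-grown yeast (50 mM glucose, room temperature, shaken, to ~2 x 10^8 cells/ml) washed into MOPS-buffered RPMI 1640 with L-glutamine and set to the stated density. Exposed to twofold serial drug dilutions (1,024 to 0.0313 µg/ml) at 37°C, 48 h (caspofungin 24 h), with drug-free controls. Read-out: XTT (0.5 g/liter) plus 1 µM menadione, formazan at 490 nm.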

Candida albicans [5] = assay: Antimicrobial activity against Chk1 deficient Candida albicans CHK21 at planktonic cell density of 10^8 cells/ml after 48 hrs by XTT assay; type: functional; details: CHK21, 48 h; in short: as §3
Candida albicans [6] = assay: Antimicrobial activity against Candida albicans SC5314 dissociated biofilms grown on silicone-elastomer coated latex surface at cell density of 10^8 cells/ml at 0.25 to 8 ug/ml by XTT assay; type: functional, organism-based; in short: as §1
Candida albicans [7] = assay: Antimicrobial activity against Candida albicans FH1 dissociated biofilms at cell density of 10^3 cells/ml after 48 hrs by XTT assay; type: functional; details: FH1, 48 h; in short: as §2
Candida albicans [8] = assay: Antimicrobial activity against Candida albicans disaggregated biofilms; type: functional
In short: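 Biofilm grown 48 h at 37°C in RPMI (MOPS-buffered) on polystyrene wells from 1 x 10^6 cells/ml, washed, then dissociated by scraping/aspiration in 100 µl. Used undiluted (about 2 x 10^8 cells/ml) or diluted to about 2 x 10^3 cells/ml. Twofold drug dilutions (1,024 to 0.0313 µg/ml) for 48 h at 37°C (caspofungin 24 h). Read-out is XTT/menadione reduction at 490 nm.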

Candida albicans [9] = assay: Antimicrobial activity against fluconazole-resistant Candida albicans FH5 dissociated biofilms at cell density of 10^3 cells/ml after 48 hrs by XTT assay; type: functional; details: FH5, 48 h; in short: as §2
Candida albicans [10] = assay: Antimicrobial activity against Candida albicans SC5314 dissociated biofilms grown on polymethylmethacrylate surface at cell density of 10^8 cells/ml at 0.25 to 8 ug/ml by XTT assay; type: functional, organism-based; in short: as §1
Candida albicans [11] = assay: Antimicrobial activity against Candida albicans GDH2346 at planktonic cell density of 10^8 cells/ml after 48 hrs by XTT assay; type: functional; details: GDH2346, 48 h; in short: as §3
Candida albicans [12] = assay: Antimicrobial activity against Candida albicans SC5314 dissociated biofilms at cell density of 10^8 cells/ml after 48 hrs by XTT assay; type: functional; details: SC5314, 48 h; in short: as §2
Candida albicans [13] = assay: Antimicrobial activity against Chk1 deficient Candida albicans CHK21 at planktonic cell density of 10^3 cells/ml after 48 hrs by XTT assay; type: functional; details: CHK21, 48 h; in short: as §3
Candida albicans [14] = assay: Antimicrobial activity against Cdr1, Cdr2 and Mdr1 deficient Candida albicans DSY1050 at planktonic cell density of 10^8 cells/ml after 48 hrs by XTT assay; type: functional; details: DSY1050, 48 h; in short: as §3

OC(Cn1cncn1)(Cn1cncn1)c1ccc(F)cc1F [FLUCONAZOLE]
Activity (Candida albicans [1]): Active
MIC80 (Candida albicans [2]): 0.125 µg/mL (≈ 0.408 µM)
MIC80 (Candida albicans [3]): 0.25 µg/mL (≈ 0.816 µM)
MIC80 (Candida albicans [4]): > 512 µg/mL
MIC80 (Candida albicans [5]): > 64 µg/mL
Activity (Candida albicans [6]): inactive
MIC80 (Candida albicans [7]): 2 µg/mL (≈ 6.53 µM)
MIC (Candida albicans [8]): 256 µg/mL (≈ 836 µM)
MIC80 (Candida albicans [9]): 64 µg/mL (≈ 209 µM)
Activity (Candida albicans [10]): inactive
MIC80 (Candida albicans [11]): > 512 µg/mL
MIC80 (Candida albicans [12]): > 256 µg/mL
MIC80 (Candida albicans [13]): 0.125 µg/mL (≈ 0.408 µM)
MIC80 (Candida albicans [14]): > 64 µg/mL
